Data from ChEMBL document CHEMBL3243949, “Discriminant--analytical investigation on the structural dependence of hyperglycemic and hypoglycemic activity in a series of substituted o-toluenesulfonylthioureas and o-toluenesulfonylureas” (1979).

Tested on: Rattus norvegicus
Test: Effect on blood glucose level per 100 ml in rat at 70 mg/kg, ip after 90 mins
Assay type: functional
Conditions: route intraperitoneal
Summary of the method: (§1)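 Narcotized rats, six per experiment; blood sugar measured before and 90 min after intraperitoneal dosing (70 and 100 mg/kg used in study). Glucose determined by o-toluidine reaction in acid medium. Values are mean of six rats ± 2 s. Classed hyper- or hypoglycemic by Student's t test, before vs after, when α < 0.01.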

SMILES | Activity [mg]
CCCCNC(=O)NS(=O)(=O)c1ccc(OC)cc1C | 114

Tested on: Rattus norvegicus
Test: Hypoglycemic activity in rat assessed as blood glucose level per 100 ml at 70 mg/kg, ip after 90 mins
Assay type: functional
Conditions: route intraperitoneal
Summary of the method: as §1

SMILES | Activity [mg]
CCCCNC(=S)NS(=O)(=O)c1ccc(NC(C)=O)cc1C | 116
CCCCOc1ccc(S(=O)(=O)NC(=S)NC)c(C)c1 | 77
CCCCNC(=O)NS(=O)(=O)c1ccc(OCCC)cc1C | 130
CCCCNC(=S)NS(=O)(=O)c1ccc(OCC)cc1C | 99
CCCCCOc1ccc(S(=O)(=O)NC(=S)NCCCC)c(C)c1 | 129
CCCCNC(=S)NS(=O)(=O)c1ccc(C)cc1C | 119
CCCCNC(=O)NS(=O)(=O)c1ccc(OCC)cc1C | 114
CCCCNC(=O)NS(=O)(=O)c1ccc(C)cc1C | 102
COc1ccc(S(=O)(=O)NC(=O)NCc2ccccc2)c(C)c1 | 104
CCCCNC(=O)NS(=O)(=O)c1ccc(NC(C)=O)cc1C | 112
COc1ccc(S(=O)(=O)NC(=S)NCc2ccccc2)c(C)c1 | 97

Tested on: Rattus norvegicus
Test: Hyperglycemic activity in rat assessed as blood glucose level per 100 ml at 70 mg/kg, ip after 90 mins
Assay type: functional
Conditions: route intraperitoneal
Summary of the method: as §1

SMILES | Activity [mg]
CCCNC(=S)NS(=O)(=O)c1ccc(OC)cc1C | 153
CCCCCOc1ccc(S(=O)(=O)NC(=O)NCCCC)c(C)c1 | 79
CCCNC(=O)NS(=O)(=O)c1ccc(OC)cc1C | 135
CCCCNC(=O)NS(=O)(=O)c1ccc(OCCCC)cc1C | 113
CCCCNC(=S)NS(=O)(=O)c1ccc(OCCC)cc1C | 160
CCCCOc1ccc(S(=O)(=O)NC(=O)NC)c(C)c1 | 96
COc1ccc(S(=O)(=O)NC(N)=O)c(C)c1 | 97
CNC(=O)NS(=O)(=O)c1ccc(OC)cc1C | 142
CCNC(=O)NS(=O)(=O)c1ccc(OC)cc1C | 135
CCOc1ccc(S(=O)(=O)NC(N)=O)c(C)c1 | 103
